Source: ChEMBL document CHEMBL1250448, “Inhibitor hijacking of Akt activation” (Nat Chem Biol, 2009)
Calls of active or inactive are those of the source. The calls are words filed in the database; no cut-off is given here.

Tests used:
[1] = tested on: PC-3; experiment: Induction of myristoylated AKT2 M225G mutant Ser473 hyperphosphorylation expressed in PC3 cells at 2.5 uM after 30 mins by immunoblotting; type: cell-based
[2] = target: T1, RAC-alpha serine/threonine-protein kinase (Homo sapiens, UniProt P31749); experiment: Inhibition of wild type AKT1 expressed in HEK293 cells assessed as reduction of IGF1-induced GSK3-beta Ser9 phosphorylation treated 20 mins before IGF1 stimulation by immunoblotting; type: cell-based
Procedure, shortened: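 Untransfected HEK293 cells carrying endogenous Akt were serum-starved overnight. They were treated with compound for 20 min, then stimulated with 50 ng/ml IGF-1 for 10 min. DMSO stocks were diluted 1:1000. Lysates in Tris pH 7.5/Triton buffer with phosphatase inhibitors were immunoblotted for GSK3β Ser9 and Akt Thr308/Ser473 phosphorylation, read by ECL.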

[3] = target: T1, RAC-alpha serine/threonine-protein kinase; experiment: Induction of flag-tagged wild type AKT1 Ser473 hyperphosphorylation expressed in HEK293 cells coexpressing HA-tagged AKT1 M227G after 30 mins by immunoblotting
[4] = tested on: MiaPaCa2; experiment: Induction of myristoylated AKT2 M225G and kinase dead D289A mutant Thr308 hyperphosphorylation expressed in MiaPaCa2 cells at 2.5 uM after 30 mins by immunoblotting; type: cell-based
[5] = tested on: HEK-293T; experiment: Induction myristoylated AKT2 M225G mutant Ser473 hyperphosphorylation expressed in HEK293T cells at 2.5 uM after 30 mins pretreated with PDK1 inhibitor BX-795 for 10 mins before compound addition by immunoblotting; type: cell-based
[6] = tested on: MCF7; experiment: Induction of myristoylated AKT2 M225G and kinase dead D289A mutant Ser473 hyperphosphorylation expressed in MCF7 cells at 2.5 uM after 30 mins by immunoblotting; type: cell-based
[7] = tested on: RAC-alpha serine/threonine-protein kinase (Homo sapiens), P31749 [M227G]; experiment: Induction of mCherry tagged AKT1 M227G Ser473 hyperphosphorylation expressed in HEK293 cells at 2.5 uM after 30 mins by immunoblotting; type: cell-based
[8] = tested on: HEK-293T; experiment: Induction myristoylated AKT2 M225G mutant Ser473 hyperphosphorylation expressed in HEK293T cells at 2.5 uM after 30 mins pretreated with mTOR kinase inhibitor PP242 for 10 mins before compound addition by immunoblotting; type: cell-based
[9] = tested on: RAC-alpha serine/threonine-protein kinase (Homo sapiens), P31749 [M227G]; experiment: Induction of AKT1 M227G Thr308 hyperphosphorylation expressed in HEK293 cells at 2.5 uM after 30 mins pretreated with allosteric AKT inhibitor Akti-1,2 10 mins before compound addition by immunoblotting
[10] = tested on: HEK-293T; experiment: Induction of myristoylated AKT3 M229G mutant Thr308 hyperphosphorylation expressed in HEK293T cells at 2.5 uM after 30 mins pretreated with PDK1 inhibitor BX-795 for 10 mins before compound addition by immunoblotting; type: cell-based
[11] = tested on: MiaPaCa2; experiment: Induction of myristoylated AKT2 M225G mutant Thr308 hyperphosphorylation expressed in MiaPaCa2 cells at 2.5 uM after 30 mins by immunoblotting; type: cell-based
[12] = target: T1, RAC-alpha serine/threonine-protein kinase; experiment: Induction of flag-tagged wild type AKT1 Thr308 hyperphosphorylation expressed in HEK293 cells coexpressing HA-tagged AKT1 M227G after 30 mins by immunoblotting
[13] = tested on: RAC-alpha serine/threonine-protein kinase (Homo sapiens), P31749 [M227G]; experiment: Induction of myristoylated AKT1 M227G mutant Ser473 hyperphosphorylation expressed in HEK293T cells at 2.5 uM after 30 mins pretreated with PDK1 inhibitor BX-795 for 10 mins before compound addition by immunoblotting; type: cell-based; details: HEK-293T
[14] = tested on: HEK-293T; experiment: Induction of myristoylated AKT3 M229G mutant Ser473 hyperphosphorylation expressed in HEK293T cells at 2.5 uM after 30 mins pretreated with mTOR kinase inhibitor PP242 for 10 mins before compound addition by immunoblotting; type: cell-based
[15] = target: Receptor-type tyrosine-protein kinase FLT3 (Homo sapiens) (UniProt P36888); experiment: Inhibition of FLT3 at 1 uM in presence of 10 uM ATP by Select Screen kinase assay relative to untreated control
Procedure, shortened: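 Single-concentration profiling at 1 μM against a panel of 220 purified kinases, run as an outsourced SelectScreen kinase profiling service. Activity is expressed as percent inhibition.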

[16] = target: Serine/threonine-protein kinase PLK2 (Homo sapiens) (UniProt Q9NYY3); experiment: Inhibition of PLK2 at 1 uM in presence of 10 uM ATP by Select Screen kinase assay relative to untreated control
[17] = tested on: Proto-oncogene tyrosine-protein kinase receptor Ret (Homo sapiens), P07949 [V804L]; experiment: Inhibition of RET V804L mutant at 1 uM in presence of 10 uM ATP by Select Screen kinase assay relative to untreated control
Procedure, shortened: (§1)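 Commercial SelectScreen profiling panel of 220 purified kinases. Each kinase was tested at a single inhibitor concentration of 1 μM, and activity was expressed as percent inhibition.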

[18] = target: Dual specificity protein kinase CLK2 (Homo sapiens) (UniProt P49760); experiment: Inhibition of CLK2 at 1 uM in presence of 10 uM ATP by Select Screen kinase assay relative to untreated control
Procedure, shortened: (§2)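 Part of a 220-kinase panel of purified kinases, each tested with compound at 1 μM. Percent inhibition was measured in the Invitrogen SelectScreen profiling assay.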

[19] = target: Dual specificity protein kinase CLK1 (Homo sapiens) (UniProt P49759); experiment: Inhibition of CLK1 at 1 uM in presence of 100 uM ATP by Select Screen kinase assay relative to untreated control; procedure, shortened: as §2
[20] = target: Ephrin type-B receptor 4 (Homo sapiens) (UniProt P54760); experiment: Inhibition of EPHB4 at 1 uM in presence of 10 uM ATP by Select Screen kinase assay relative to untreated control
Procedure, shortened: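 Single-point screen at 1 μM against a panel of 220 purified kinases, run by Invitrogen staff as a SelectScreen profiling service. Read-out is percent inhibition of kinase activity.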

[21] = target: Dual specificity tyrosine-phosphorylation-regulated kinase 1B (Homo sapiens) (UniProt Q9Y463); experiment: Inhibition of DYRK1B at 1 uM in presence of 10 uM ATP by Select Screen kinase assay relative to untreated control; procedure, shortened: as §2
[22] = target: Serine/threonine-protein kinase Sgk2 (Homo sapiens) (UniProt Q9HBY8); experiment: Inhibition of SGK2 at 1 uM in presence of 10 uM ATP by Select Screen kinase assay relative to untreated control; procedure, shortened: as §1
[23] = target: Serine/threonine-protein kinase MARK1 (Homo sapiens) (UniProt Q9P0L2); experiment: Inhibition of MARK1 at 1 uM in presence of 10 uM ATP by Select Screen kinase assay relative to untreated control
[24] = target: Serine/threonine-protein kinase PAK 4 (Homo sapiens) (UniProt O96013); experiment: Inhibition of PAK4 at 1 uM in presence of 10 uM ATP by Select Screen kinase assay relative to untreated control
[25] = target: Rho-associated protein kinase 1 (Homo sapiens) (UniProt Q13464); experiment: Inhibition of ROCK1 at 1 uM in presence of 10 uM ATP by Select Screen kinase assay relative to untreated control
Chain of Rho-associated protein kinase 1 (Homo sapiens) (Q13464 2-1354 limits assumed): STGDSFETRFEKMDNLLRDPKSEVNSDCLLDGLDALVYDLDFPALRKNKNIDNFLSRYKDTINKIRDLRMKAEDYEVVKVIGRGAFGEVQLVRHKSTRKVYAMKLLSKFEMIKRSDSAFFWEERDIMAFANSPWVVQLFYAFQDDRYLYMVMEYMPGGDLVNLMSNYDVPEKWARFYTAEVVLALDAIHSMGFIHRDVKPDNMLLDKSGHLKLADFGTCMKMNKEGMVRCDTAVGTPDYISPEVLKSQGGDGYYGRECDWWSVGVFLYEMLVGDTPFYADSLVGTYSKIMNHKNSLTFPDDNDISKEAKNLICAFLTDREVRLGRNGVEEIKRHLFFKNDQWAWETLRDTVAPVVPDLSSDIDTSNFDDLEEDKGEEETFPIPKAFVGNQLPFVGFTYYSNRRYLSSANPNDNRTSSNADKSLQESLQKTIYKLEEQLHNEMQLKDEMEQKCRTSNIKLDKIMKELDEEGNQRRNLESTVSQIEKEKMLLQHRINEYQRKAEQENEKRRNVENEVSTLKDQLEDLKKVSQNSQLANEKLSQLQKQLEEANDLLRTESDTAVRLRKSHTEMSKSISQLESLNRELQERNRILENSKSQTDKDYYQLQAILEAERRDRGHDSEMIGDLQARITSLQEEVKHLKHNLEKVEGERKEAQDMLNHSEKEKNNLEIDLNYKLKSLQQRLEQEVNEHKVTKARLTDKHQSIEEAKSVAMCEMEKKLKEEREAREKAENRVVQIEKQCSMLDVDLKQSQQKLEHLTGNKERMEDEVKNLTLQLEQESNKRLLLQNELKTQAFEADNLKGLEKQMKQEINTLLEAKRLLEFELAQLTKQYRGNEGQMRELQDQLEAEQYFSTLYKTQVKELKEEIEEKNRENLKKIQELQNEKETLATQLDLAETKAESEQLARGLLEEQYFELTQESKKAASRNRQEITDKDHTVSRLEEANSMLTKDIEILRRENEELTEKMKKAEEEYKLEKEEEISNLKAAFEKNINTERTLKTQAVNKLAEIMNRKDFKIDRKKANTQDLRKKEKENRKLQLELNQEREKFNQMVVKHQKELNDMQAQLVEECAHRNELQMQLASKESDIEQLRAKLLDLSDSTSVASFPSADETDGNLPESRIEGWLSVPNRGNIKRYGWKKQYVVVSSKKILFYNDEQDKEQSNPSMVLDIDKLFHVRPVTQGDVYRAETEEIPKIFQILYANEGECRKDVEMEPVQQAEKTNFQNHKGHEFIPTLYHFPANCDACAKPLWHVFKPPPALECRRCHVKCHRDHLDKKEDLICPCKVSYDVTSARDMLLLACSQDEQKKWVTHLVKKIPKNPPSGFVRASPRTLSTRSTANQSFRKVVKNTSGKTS

Chain of RAC-alpha serine/threonine-protein kinase (Homo sapiens), P31749 [M227G] (P31749 whole entry M227G): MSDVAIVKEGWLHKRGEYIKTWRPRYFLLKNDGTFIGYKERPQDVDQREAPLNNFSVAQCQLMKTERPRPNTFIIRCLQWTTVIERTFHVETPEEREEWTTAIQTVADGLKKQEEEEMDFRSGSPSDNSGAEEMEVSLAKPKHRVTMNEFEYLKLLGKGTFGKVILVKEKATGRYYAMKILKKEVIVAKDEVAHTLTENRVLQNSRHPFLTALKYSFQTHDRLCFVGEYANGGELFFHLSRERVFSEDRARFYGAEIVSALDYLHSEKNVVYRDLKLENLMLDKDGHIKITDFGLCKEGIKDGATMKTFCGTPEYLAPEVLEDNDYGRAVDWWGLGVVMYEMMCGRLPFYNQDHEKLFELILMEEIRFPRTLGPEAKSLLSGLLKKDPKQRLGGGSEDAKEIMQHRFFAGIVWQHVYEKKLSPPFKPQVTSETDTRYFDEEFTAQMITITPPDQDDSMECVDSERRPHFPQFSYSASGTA
T1 sequence (P31749 whole entry): as the sequence (P31749 whole entry M227G) above, with G227M counted along it
Chain of Proto-oncogene tyrosine-protein kinase receptor Ret (Homo sapiens), P07949 [V804L] (P07949 whole entry V804L): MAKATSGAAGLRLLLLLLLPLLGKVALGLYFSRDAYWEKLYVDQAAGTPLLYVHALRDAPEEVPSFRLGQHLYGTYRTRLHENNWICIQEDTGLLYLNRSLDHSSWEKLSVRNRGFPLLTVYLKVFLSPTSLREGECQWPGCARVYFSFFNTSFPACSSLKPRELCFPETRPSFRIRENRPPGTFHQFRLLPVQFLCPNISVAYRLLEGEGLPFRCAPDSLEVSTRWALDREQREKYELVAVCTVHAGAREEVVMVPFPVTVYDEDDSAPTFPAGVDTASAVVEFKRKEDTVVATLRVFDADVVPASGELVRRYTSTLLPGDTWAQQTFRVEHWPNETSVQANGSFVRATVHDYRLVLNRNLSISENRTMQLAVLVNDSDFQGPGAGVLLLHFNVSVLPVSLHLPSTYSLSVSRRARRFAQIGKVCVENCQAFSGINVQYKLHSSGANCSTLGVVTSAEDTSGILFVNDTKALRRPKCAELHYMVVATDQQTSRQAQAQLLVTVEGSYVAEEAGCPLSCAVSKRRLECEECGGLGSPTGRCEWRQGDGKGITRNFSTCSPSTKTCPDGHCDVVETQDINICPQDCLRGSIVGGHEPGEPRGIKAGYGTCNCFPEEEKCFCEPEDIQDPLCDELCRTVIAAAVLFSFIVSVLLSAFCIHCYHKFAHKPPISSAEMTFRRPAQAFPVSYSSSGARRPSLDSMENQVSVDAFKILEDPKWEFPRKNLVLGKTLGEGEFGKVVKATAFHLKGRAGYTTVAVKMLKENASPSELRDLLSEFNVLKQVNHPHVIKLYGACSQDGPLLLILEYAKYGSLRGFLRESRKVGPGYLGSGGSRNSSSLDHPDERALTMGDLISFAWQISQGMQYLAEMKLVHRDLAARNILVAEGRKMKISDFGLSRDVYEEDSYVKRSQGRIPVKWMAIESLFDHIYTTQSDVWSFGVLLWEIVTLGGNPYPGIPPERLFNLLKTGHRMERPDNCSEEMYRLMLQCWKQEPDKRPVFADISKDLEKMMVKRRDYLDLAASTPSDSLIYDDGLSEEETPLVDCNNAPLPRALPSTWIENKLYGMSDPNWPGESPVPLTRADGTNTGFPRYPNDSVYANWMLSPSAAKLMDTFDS
Chain of Receptor-type tyrosine-protein kinase FLT3 (Homo sapiens) (P36888 whole entry): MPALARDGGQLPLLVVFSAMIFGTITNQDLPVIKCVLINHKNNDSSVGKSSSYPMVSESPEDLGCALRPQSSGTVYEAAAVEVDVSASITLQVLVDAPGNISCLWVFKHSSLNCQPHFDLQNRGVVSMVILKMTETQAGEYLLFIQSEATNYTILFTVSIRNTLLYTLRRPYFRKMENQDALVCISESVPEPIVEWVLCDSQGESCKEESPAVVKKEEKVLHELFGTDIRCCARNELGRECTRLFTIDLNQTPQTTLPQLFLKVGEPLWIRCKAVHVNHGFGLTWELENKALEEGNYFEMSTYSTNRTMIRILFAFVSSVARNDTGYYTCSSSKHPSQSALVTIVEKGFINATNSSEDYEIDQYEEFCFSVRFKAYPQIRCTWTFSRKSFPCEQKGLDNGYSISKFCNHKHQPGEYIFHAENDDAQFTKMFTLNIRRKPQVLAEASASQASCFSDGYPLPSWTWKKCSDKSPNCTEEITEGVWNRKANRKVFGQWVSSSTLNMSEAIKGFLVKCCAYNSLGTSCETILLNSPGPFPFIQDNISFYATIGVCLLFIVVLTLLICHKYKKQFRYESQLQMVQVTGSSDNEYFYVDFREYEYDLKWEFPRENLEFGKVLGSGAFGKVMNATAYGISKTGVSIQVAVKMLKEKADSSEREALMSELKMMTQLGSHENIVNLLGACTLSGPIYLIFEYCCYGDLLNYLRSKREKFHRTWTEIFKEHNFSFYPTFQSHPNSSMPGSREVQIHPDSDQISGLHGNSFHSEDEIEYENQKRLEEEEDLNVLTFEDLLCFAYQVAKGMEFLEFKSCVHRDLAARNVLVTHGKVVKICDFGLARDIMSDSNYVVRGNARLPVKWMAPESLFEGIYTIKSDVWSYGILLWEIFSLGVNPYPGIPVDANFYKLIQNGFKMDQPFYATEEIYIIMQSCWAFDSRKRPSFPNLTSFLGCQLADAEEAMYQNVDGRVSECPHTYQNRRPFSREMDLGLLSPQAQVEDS
Chain of Serine/threonine-protein kinase Sgk2 (Homo sapiens) (Q9HBY8 whole entry): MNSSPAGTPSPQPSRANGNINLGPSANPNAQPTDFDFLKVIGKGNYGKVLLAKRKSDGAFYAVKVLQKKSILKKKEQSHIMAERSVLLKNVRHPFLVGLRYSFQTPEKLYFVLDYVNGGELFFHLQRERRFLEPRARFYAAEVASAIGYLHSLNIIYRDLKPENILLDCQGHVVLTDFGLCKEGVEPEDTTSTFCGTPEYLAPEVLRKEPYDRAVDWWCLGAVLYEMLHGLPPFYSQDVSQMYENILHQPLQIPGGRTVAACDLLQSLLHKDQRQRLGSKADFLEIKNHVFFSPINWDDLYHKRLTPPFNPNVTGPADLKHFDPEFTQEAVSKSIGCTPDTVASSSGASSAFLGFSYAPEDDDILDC
Chain of Serine/threonine-protein kinase PLK2 (Homo sapiens) (Q9NYY3 whole entry, looked up): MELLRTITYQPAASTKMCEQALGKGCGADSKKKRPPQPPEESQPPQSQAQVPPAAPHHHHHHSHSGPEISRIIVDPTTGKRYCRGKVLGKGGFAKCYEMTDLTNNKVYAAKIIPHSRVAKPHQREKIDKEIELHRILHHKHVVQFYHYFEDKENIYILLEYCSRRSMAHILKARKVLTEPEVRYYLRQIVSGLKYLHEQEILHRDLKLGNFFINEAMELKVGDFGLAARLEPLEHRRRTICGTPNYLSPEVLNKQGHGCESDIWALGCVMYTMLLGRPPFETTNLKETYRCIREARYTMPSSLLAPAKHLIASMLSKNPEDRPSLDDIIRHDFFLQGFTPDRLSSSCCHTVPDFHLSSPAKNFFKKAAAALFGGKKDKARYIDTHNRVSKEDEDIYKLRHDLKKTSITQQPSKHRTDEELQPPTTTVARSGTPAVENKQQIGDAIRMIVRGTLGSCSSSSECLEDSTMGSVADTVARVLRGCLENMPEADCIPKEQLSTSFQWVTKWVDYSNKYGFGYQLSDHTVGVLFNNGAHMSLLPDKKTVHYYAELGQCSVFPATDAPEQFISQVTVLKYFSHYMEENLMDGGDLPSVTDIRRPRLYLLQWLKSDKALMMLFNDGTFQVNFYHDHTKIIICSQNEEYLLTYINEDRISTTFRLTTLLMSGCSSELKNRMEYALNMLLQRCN

Row | inhibition [15] [%] | inhibition [16] [%] | inhibition [17] [%] | inhibition [18] [%] | inhibition [19] [%] | inhibition [20] [%] | inhibition [21] [%] | inhibition [22] [%] | inhibition [23] [%] | inhibition [24] [%] | inhibition [25] [%] | SMILES | inhibition [2] | other results
1 | – | – | – | – | – | – | – | – | – | – | – | CCCc1cc(-c2cncc(OC[C@@H](N)Cc3c[nH]c4ccccc34)c2)cc2c(C)n[nH]c12 | inactive | Activity [1]: Active; Activity [3]: inactive; Activity [4]: Active; Activity [5]: inactive; Activity [6]: Active; Activity [7]: Active; Activity [8]: inactive; Activity [9]: inactive; Activity [10]: inactive; Activity [11]: Active; Activity [12]: inactive; Activity [13]: inactive; Activity [14]: inactive
2 | – | – | – | – | – | – | – | – | – | – | – | Cc1n[nH]c2ccc(-c3cncc(OC[C@@H](N)Cc4c[nH]c5ccccc45)c3)cc12 | Active | –
3 | 95 | 38 | 93 | 70 | 30 | 8 | 26 | 25 | 95 | 42 | 48 | O=C(NCCCNc1nc(Nc2cccc(NC(=O)N3CCCC3)c2)ncc1I)c1cccs1 | – | –
4 | 60 | 24 | 66 | 85 | 74 | 11 | 43 | 10 | 23 | 9 | -2 | COc1ccccc1N1CCN(c2ncnc3[nH]nc(Br)c23)CC1 | – | –
